# Laboratory results from ChEMBL document CHEMBL1921783, “Hypoxia activated prodrugs of a 9-aza-anthrapyrazole derivative that has promising anticancer activity” (J Med Chem, 2011).
# Counter-ions that a name gives are not always drawn. Activity calls are given as the source filed them. No cut-off for these calls is given here.
# Experiments:
# [1] = target: DNA topoisomerase 2-alpha (Homo sapiens) (UniProt P11388); assay: Inhibition of DNA topoisomerase 2-mediated DNA fragmentation at 10 uM pretreated with 1% O2 for 2 hrs measured by gel electrophoresis analysis
# DNA topoisomerase 2-alpha (Homo sapiens), sequence (P11388 whole entry, the tested form may be a part): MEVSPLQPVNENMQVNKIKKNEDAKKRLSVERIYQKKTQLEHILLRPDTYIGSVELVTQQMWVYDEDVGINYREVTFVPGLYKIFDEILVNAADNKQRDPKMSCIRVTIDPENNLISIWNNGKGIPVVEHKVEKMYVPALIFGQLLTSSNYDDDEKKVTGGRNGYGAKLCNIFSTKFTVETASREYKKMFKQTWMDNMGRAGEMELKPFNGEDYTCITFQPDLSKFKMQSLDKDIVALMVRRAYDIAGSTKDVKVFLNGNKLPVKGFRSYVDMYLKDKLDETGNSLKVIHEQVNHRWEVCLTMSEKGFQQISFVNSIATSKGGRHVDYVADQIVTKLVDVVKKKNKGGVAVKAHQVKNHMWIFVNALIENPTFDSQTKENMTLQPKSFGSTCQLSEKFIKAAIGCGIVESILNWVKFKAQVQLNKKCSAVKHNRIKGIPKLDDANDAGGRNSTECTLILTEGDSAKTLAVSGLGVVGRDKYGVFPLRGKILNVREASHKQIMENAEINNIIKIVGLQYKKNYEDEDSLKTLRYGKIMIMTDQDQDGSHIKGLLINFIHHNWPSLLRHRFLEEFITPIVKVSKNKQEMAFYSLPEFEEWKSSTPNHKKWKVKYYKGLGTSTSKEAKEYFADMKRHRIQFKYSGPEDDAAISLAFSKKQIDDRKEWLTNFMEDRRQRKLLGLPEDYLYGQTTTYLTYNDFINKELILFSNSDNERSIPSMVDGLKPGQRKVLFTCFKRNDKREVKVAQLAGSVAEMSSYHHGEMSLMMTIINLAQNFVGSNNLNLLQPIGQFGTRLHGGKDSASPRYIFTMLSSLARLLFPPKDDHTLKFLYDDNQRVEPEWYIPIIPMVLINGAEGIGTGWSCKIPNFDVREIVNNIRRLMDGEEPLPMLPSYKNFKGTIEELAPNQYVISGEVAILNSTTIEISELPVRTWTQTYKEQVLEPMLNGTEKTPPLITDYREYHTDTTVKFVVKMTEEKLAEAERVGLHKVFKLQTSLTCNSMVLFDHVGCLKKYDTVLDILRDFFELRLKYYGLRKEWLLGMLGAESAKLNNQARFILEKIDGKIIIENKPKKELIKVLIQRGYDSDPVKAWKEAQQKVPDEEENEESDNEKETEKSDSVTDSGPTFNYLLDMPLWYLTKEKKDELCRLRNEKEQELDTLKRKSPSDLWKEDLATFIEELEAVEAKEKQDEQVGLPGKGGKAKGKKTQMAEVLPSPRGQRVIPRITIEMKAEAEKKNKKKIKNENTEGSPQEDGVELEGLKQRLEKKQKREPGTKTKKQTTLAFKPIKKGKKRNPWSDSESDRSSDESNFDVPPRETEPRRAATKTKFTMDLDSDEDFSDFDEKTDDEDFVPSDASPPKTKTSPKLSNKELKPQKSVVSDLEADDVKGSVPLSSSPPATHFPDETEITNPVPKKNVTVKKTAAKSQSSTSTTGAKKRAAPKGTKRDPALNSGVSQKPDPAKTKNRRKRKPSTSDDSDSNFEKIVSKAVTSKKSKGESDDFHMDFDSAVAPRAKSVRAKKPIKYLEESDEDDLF
# In short: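 Before the Topo II assay, compound incubated with rat liver S-9 fraction in 1% O2 or normal air for 2 h at 37 °C. Proteins were precipitated with ethanol and the sample centrifuged; the supernatant was then tested for inhibition of Topo II DNA fragmentation by gel electrophoresis.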
# MCF7 [2] = assay: Cytotoxicity against doxorubicin-sensitive human MCF7 cells under oxic condition assessed as growth inhibition after 74 hrs by sulforhodamine B assay; type: functional, cell-based; conditions: MCF7, 74 h
# In short: (§1)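 Cells grown in 96-well plates for 74 h across a range of test concentrations; growth measured by sulforhodamine B staining and IC50 taken as 50% inhibition of growth. Hypoxic arm held in an anaerobic chamber flushed with 95% N2/5% CO2; oxic arm in oxygen-rich conditions.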
# MCF7 [3] = assay: Cytotoxicity against doxorubicin-sensitive human MCF7 cells under hypoxic condition assessed as growth inhibition after 74 hrs by sulforhodamine B assay; type: functional, cell-based; conditions: MCF7, 74 h; in short: as §1
# MCF7 [4] = assay: Cytotoxicity against doxorubicin-resistant human MCF7 cells under hypoxic condition assessed as growth inhibition after 74 hrs by sulforhodamine B assay; type: functional, cell-based; conditions: MCF7, 74 h; in short: as §1
# Nucleic Acid [5] = assay: Displacement of ethidium bromide from DNA at 50 uM by fluorometric analysis; type: nucleic-acid assay
# In short: (§2)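 Fluorescence read-out of ethidium bromide displacement from DNA; IC50 is concentration reducing ethidium bromide binding by 50%; tested up to 50 μM.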
# LoVo [6] = assay: Cytotoxicity against human LoVo cells under hypoxic condition assessed as growth inhibition after 74 hrs by sulforhodamine B assay; type: functional, cell-based; in short: as §1
# LoVo [7] = assay: Cytotoxicity against human LoVo cells under oxic condition assessed as growth inhibition after 74 hrs by sulforhodamine B assay; type: functional, cell-based; in short: as §1
# Nucleic Acid [8] = assay: Binding affinity to DNA assessed as increase in hypochromicity by UV-spectroscopic analysis with compound pretreatment with CYP450; type: nucleic-acid assay
# In short: (§3)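 UV absorbance scans of compound recorded with sequentially increasing DNA concentrations; binding judged from hypochromicity and bathochromic shift. CYP450 pretreatment where applicable: incubation with rat liver S-9 fraction in 1% O2, 2 h, 37 °C, proteins precipitated with ethanol, supernatant after centrifugation used.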
# Nucleic Acid [9] = assay: Binding affinity to DNA assessed as increase in hypochromicity by UV-spectroscopic analysis without compound pretreatment with CYP450; type: nucleic-acid assay; in short: as §3
# Nucleic Acid [10] = assay: Binding affinity to DNA assessed as bathochromic shift by UV-spectroscopic analysis with compound pretreatment with CYP450; type: nucleic-acid assay; in short: as §3
# MCF7 [11] = assay: Cytotoxicity against doxorubicin-resistant human MCF7 cells under oxic condition assessed as growth inhibition after 74 hrs by sulforhodamine B assay; type: functional, cell-based; conditions: MCF7, 74 h; in short: as §1
# [12] = target: DNA topoisomerase 2-alpha (Homo sapiens) (UniProt P11388); assay: Inhibition of DNA topoisomerase 2-mediated DNA fragmentation at 50 uM by gel electrophoresis analysis
# In short: (§4)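 Topo II incubated with DNA and compound; products resolved by gel electrophoresis, with intact DNA as a single band and Topo II fragmentation giving multiple bands.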
# Nucleic Acid [13] = assay: Displacement of ethidium bromide from DNA by fluorometric analysis; type: nucleic-acid assay; in short: as §2
# [14] = target: DNA topoisomerase 2-alpha (Homo sapiens) (UniProt P11388); assay: Inhibition of DNA topoisomerase 2-mediated DNA fragmentation at 10 uM by gel electrophoresis analysis; in short: as §4
inhibition [1],Activity (Nucleic Acid [5]),Activity (Nucleic Acid [8]),Activity (Nucleic Acid [9]),Activity (Nucleic Acid [10]),inhibition [12],inhibition [14],Compound,IC50 (MCF7 [2]),IC50 (MCF7 [3]),IC50 (MCF7 [4]),IC50 (LoVo [6]),IC50 (LoVo [7]),IC50 (MCF7 [11]),IC50 (Nucleic Acid [13])
Active,inactive,Active,inactive,Active,inactive,,C[N+](C)([O-])CCNc1ccc2c3c(nn2CC[N+](C)(C)[O-])-c2cnccc2C(=O)c13,> 25000 nM,5 µM,1300 nM,1500 nM,> 25000 nM,> 25 µM,
,,,,,,,O=C1c2c(O)ccc(O)c2C(=O)c2c(NCCNCCO)ccc(NCCNCCO)c21 [MITOXANTRONE HYDROCHLORIDE],100 nM,1 µM,> 10000 nM,900 nM,100 nM,4.7 µM,4.5 µM
Active,,,,,,Active,CN(C)CCNc1ccc2c3c(nn2CCN(C)C)-c2cnccc2C(=O)c13,900 nM,4 µM,1200 nM,3300 nM,1300 nM,1 µM,6.8 µM
